The source made the active and inactive calls.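 The calls were made as follows: active = activation of at least 10% at the 50 µM dose, scaled between neutral and positive controls; inactive = the rest.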
Assay: inducers of mitochondrial cyt c release – biochemical, isolated mitochondria, cytochrome c ELISA, dry powder, orthogonal assay for A1 inhibitor project, confirmation (AID 504412)
Settings: CHL-1 A1-2A-BIM mitochondria, stronger effect = higher value
How it was run: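 System: A1-2A-BIM CHL-1 cell mitochondria; times: compound treatment 30 min, 30 °C; medium: trehalose AT buffer, pH 7.7, 80 mM KCl; controls: DMSO low, DMSO with tBid high; technique: cytochrome c ELISA, A450 with 540 nm correction; evaluation: cytochrome c freed from mitochondria into supernatant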

Cn1c(=O)c([N+](=O)[O-])c(Cl)c2ccccc21
activation (at 50 µM): 25.6% (active)
activation (cytochrome c release, at 10 µM): 10.1%

— PubChem BioAssay AID504412 (Broad Institute, 2011)
